Experimental data: ChEMBL document CHEMBL1158415, “Synthesis, antimicrobial activity and QSAR studies of new 2,3-disubstituted-3,3a,4,5,6,7-hexahydro-2H-indazoles” (Bioorg Med Chem Lett, 2009)

How the values were obtained:
[1] = Octanol-water partition coefficient, log P of the compound; assay type: physicochemical
Aspergillus niger = assay: Antifungal activity against Aspergillus niger after 7 days by tube dilution method; assay type: functional
Procedure, shortened: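 Tube dilution in Sabouraud dextrose broth, done in duplicate. DMSO test solution (10 µg/mL) is serially diluted to give 5, 2.5, 1.25, 0.625 and 0.312 µg/mL. Each tube gets 0.1 mL of spore/microbial suspension in saline, then is incubated at 25 °C for 7 d. MIC is read visually as the lowest concentration without turbidity, refined with intermediate concentrations. Fluconazole is the reference.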

Candida albicans = assay: Antifungal activity against Candida albicans after 48 hrs by tube dilution method; assay type: functional
Procedure, shortened: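 Tube dilution in Sabouraud dextrose broth, done in duplicate. DMSO test solution (10 µg/mL) is serially diluted to give 5 down to 0.312 µg/mL. Each tube gets 0.1 mL of yeast suspension in saline, then is incubated at 37 °C for 48 h. MIC is the lowest concentration preventing turbidity, refined with intermediate concentrations. Fluconazole is the reference.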

Staphylococcus aureus = assay: Antibacterial activity against Staphylococcus aureus after 24 hrs by tube dilution method; assay type: functional
Procedure, shortened: (§1)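 Tube dilution in double strength nutrient broth-IP, done in duplicate. Test solution in DMSO (10 µg/mL) is serially diluted twofold into medium to give 5, 2.5, 1.25, 0.625 and 0.312 µg/mL. Each tube gets 0.1 mL of microbial suspension in saline, then is incubated at 37 °C for 24 h. MIC is the lowest concentration with no visible turbidity, refined by testing intermediate concentrations. Ciprofloxacin is the reference.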

Bacillus subtilis = assay: Antibacterial activity against Bacillus subtilis after 24 hrs by tube dilution method; assay type: functional; procedure, shortened: as §1
Escherichia coli = assay: Antibacterial activity against Escherichia coli after 24 hrs by tube dilution method; assay type: functional; procedure, shortened: as §1
Pseudomonas aeruginosa = assay: Antibacterial activity against Pseudomonas aeruginosa after 24 hrs by tube dilution method; assay type: functional; procedure, shortened: as §1

SMILES	logP [1]	-logMIC (Aspergillus niger)	-logMIC (Candida albicans)	-logMIC (Staphylococcus aureus)	-logMIC (Bacillus subtilis)	-logMIC (Escherichia coli)	-logMIC (Pseudomonas aeruginosa)
COc1ccc(C2C3CCCCC3=NN2S(=O)(=O)c2ccccc2)cc1 (stereo not drawn)	4.6	2.57	2.61	2.57	2.47	2.57	2.61
Clc1ccc(C2NN=C3CCCCC32)cc1 (stereo not drawn)	4.4	2.27	2.27	2.07	2.07	2.19	2.19
Cc1ccc(S(=O)(=O)N2N=C3CCCCC3C2c2ccc(Cl)cc2)cc1 (stereo not drawn)	5.8	2.64	2.59	2.49	2.64	2.59	2.64
O=S(=O)(c1ccc(Cl)cc1)N1N=C2CCCCC2C1c1ccc(F)cc1 (stereo not drawn)	5.1	2.64	2.59	2.64	2.69	2.75	2.79
Cc1ccc(S(=O)(=O)N2N=C3CCCCC3C2c2ccc(F)cc2)cc1 (stereo not drawn)	5.4	2.67	2.57	2.47	2.62	2.62	2.67
O=S(=O)(c1cccc2ccccc12)N1N=C2CCCCC2C1c1ccc(F)cc1 (stereo not drawn)	6	2.66	2.61	2.61	2.66	2.71	2.77
O=[N+]([O-])c1ccc(S(=O)(=O)N2N=C3CCCCC3C2c2ccc(Cl)cc2)cc1 (stereo not drawn)	5.3	2.82	2.82	2.67	2.72	2.67	2.78
O=S(=O)(c1ccc(Cl)cc1)N1N=C2CCCCC2C1c1ccc(Cl)cc1 (stereo not drawn)	5.9	2.71	2.77	2.61	2.71	2.66	2.77
COc1ccc(C2C3CCCCC3=NN2S(=O)(=O)c2ccc(C)cc2)cc1 (stereo not drawn)	5.1	2.68	2.63	2.49	2.63	2.58	2.58
CS(=O)(=O)N1N=C2CCCCC2C1c1ccc(F)cc1 (stereo not drawn)	3.3	2.57	2.47	2.37	2.57	2.47	2.52
CS(=O)(=O)N1N=C2CCCCC2C1c1ccc(Cl)cc1 (stereo not drawn)	3.7	2.5	2.59	2.4	2.54	2.4	2.5
COc1ccc(C2C3CCCCC3=NN2S(=O)(=O)c2ccc(Cl)cc2)cc1 (stereo not drawn)	4.3	2.65	2.61	2.61	2.65	2.65	2.7
O=S(=O)(c1cccc2ccccc12)N1N=C2CCCCC2C1c1ccc(Cl)cc1 (stereo not drawn)	6.4	2.67	2.73	2.53	2.67	2.63	2.67
COc1ccc(C2C3CCCCC3=NN2S(C)(=O)=O)cc1 (stereo not drawn)	2.9	2.53	2.59	2.31	2.53	2.39	2.49
COc1ccc(C2C3CCCCC3=NN2S(=O)(=O)c2cccc3ccccc23)cc1 (stereo not drawn)	5.6	2.62	2.62	2.53	2.62	2.62	2.67
O=[N+]([O-])c1ccc(S(=O)(=O)N2N=C3CCCCC3C2c2ccc(F)cc2)cc1 (stereo not drawn)	4.9	2.76	2.65	2.7	2.76	2.76	2.81
COc1ccc(C2NN=C3CCCCC32)cc1 (stereo not drawn)	3.6	2.19	2.19	2.01	2.01	2.06	2.19
COc1ccc(C2C3CCCCC3=NN2S(=O)(=O)c2ccc([N+](=O)[O-])cc2)cc1 (stereo not drawn)	4.5	2.66	2.77	2.66	2.62	2.66	2.72
O=S(=O)(c1ccccc1)N1N=C2CCCCC2C1c1ccc(Cl)cc1 (stereo not drawn)	5.4	2.62	2.62	2.57	2.62	2.57	2.67
Fc1ccc(C2NN=C3CCCCC32)cc1 (stereo not drawn)	4	2.24	2.16	2.04	2.24	2.24	2.24
O=S(=O)(c1ccccc1)N1N=C2CCCCC2C1c1ccc(F)cc1 (stereo not drawn)	5	2.55	2.6	2.55	2.65	2.65	2.71
O=C(O)c1cn(C2CC2)c2cc(N3CCNCC3)c(F)cc2c1=O [CIPROFLOXACIN]				2.03	2.33	2.03	2.62
OC(Cn1cncn1)(Cn1cncn1)c1ccc(F)cc1F [FLUCONAZOLE]		3.16	3.16				
